In PubChem BioAssay:
The source made the active and inactive calls.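 How the source made its calls, unless noted: active means Her2 level under about 52% in both replicate screens, with viability over 70% of control (limit read from the data); inconclusive means Her2 under the limit in one screen only, or viability under 70%; inactive means Her2 level above the set limit.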

Key:
[1] = reducers of endogenous Her2 protein level, primary screen, SKBR3 breast tumor cells, AlphaScreen, ATP viability (AID 461); conditions: 18-24 h, measured here: SKBR3 viability, ATP luminescence, at 10 µM;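 on Her2 level: lower value means less Her2 protein in the cells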;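 on viability: percent of carrier control wells set as 100% viability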
[2] = target: Receptor tyrosine-protein kinase erbB-2 (Homo sapiens) (UniProt P04626); assay: as above; conditions: 18-24 h, at 10 µM, stronger effect = lower value
[3] = SK-BR-3 cell growth inhibitors, pilot screen, 24 h, human (AID 572;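 active means viability at or below 10% of carrier control in both of two separate runs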;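 further: compound exposure lasted between 18 and 24 h rather than exactly 24 h; 100% = carrier-treated control wells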); conditions: SK-BR-3 viability, CellTiter-Glo luminescence, at 10 µM, stronger effect = lower value
[4] = HUVEC growth inhibition – cell-based, human, primary screen (AID 575;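 active means viability at or below 30% in both replicate assays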;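 further: 100% = median of untreated cell wells with 0.1% DMSO on each plate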); conditions: HUVEC proliferation, CellTiter-Glo luminescence, 72 h; at 10 µM; stronger effect = lower value
Method in brief: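 Test system – primary HUVEC, no more than 12 passages · Dosing – one dose, 10 µM final, 0.1% DMSO · Times – 72 h treatment at 37 °C · Measured by – ATP-based CellTiter-Glo luminescent read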

[5] = growth inhibitors of H69AR lung tumor, primary screen, human, duplicate replicates (AID 580;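 active means viability at or under a set limit in both replicates, limit being median viability minus 3 SD, cut at about 48% in these data, passing the limit was not always enough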;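 further: 100% = mean luminescence of untreated wells and 0% = no signal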); conditions: H69AR lung tumor cells viability, ATP luminescence, 72 h; at 10 µM; stronger effect = lower value
[6] = reversal of MRP1-mediated doxorubicin resistance, pilot screen, H69AR cells, doxorubicin co-treatment (AID 601;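 active means viability loss from added drug above about 55%, and viability with drug at most 40%, in both replicates, limit read from the data, passing the limit was not always enough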); conditions: CellTiter-Glo, 72 h, at 10 µM; for differential viability (reversal): stronger effect = higher value
[7] = 384-well plate pilot, post-Golgi transport modulator project, inhibition of yeast transport mutant growth (AID 636; in the data active means inhibition above about 31%); conditions: absorbance 615 nm, about 18 h, stronger effect = higher value
[8] = growth suppression of yeast trafficking mutant, preliminary HTS, modulators of trafficking downstream of Golgi apparatus project, 1536-format plate, OD 615 nm (AID 637; in the data active means inhibition above about 30%); conditions: yeast transport mutant growth, absorbance 615 nm, 18 h; stronger effect = higher value
[9] = H69AR cells + 2 uM doxorubicin, measured here: viability with 2 uM doxorubicin, stronger effect = lower value
[10] = H69AR cells, compound alone cytotoxicity

Receptor tyrosine-protein kinase erbB-2 (Homo sapiens), sequence (P04626 whole entry, looked up): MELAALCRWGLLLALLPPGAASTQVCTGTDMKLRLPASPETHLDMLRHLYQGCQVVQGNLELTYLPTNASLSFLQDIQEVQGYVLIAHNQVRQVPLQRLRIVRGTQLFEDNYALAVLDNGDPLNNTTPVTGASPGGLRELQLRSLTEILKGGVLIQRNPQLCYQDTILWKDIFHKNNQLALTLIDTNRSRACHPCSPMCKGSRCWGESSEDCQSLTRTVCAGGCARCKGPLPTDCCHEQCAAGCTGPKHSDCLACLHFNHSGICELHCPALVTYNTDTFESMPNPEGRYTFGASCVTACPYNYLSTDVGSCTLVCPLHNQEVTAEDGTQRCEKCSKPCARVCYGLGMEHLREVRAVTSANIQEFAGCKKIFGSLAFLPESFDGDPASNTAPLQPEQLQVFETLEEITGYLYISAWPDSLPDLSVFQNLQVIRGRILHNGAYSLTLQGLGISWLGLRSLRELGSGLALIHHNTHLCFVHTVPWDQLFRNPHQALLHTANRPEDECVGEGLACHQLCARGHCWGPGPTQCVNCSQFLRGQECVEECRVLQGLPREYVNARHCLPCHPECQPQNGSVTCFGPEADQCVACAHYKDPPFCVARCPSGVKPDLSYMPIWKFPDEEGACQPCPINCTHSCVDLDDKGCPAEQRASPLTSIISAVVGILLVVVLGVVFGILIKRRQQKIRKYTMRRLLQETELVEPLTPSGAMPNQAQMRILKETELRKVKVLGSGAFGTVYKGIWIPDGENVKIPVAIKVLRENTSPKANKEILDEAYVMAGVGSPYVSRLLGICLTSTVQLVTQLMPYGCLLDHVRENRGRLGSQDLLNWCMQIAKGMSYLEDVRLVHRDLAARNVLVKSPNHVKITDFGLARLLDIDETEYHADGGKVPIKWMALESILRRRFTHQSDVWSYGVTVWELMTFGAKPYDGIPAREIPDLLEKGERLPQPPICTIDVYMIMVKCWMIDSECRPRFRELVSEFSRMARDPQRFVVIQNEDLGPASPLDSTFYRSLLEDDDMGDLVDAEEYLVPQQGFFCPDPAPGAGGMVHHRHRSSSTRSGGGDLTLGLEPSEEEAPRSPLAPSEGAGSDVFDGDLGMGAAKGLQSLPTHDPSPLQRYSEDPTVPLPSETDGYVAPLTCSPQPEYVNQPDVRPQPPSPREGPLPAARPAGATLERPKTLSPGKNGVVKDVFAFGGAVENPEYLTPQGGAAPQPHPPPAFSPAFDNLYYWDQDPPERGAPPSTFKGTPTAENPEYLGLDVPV

| SMILES | viability [1] [%] | Her2 level [2] | viability [3] | viability [4] | viability [5] | differential viability (reversal) ([6]; H69AR cells + 2 uM doxorubicin) | viability [6, 9] [%] | viability [6, 10] [%] | inhibition [7] | inhibition [8] |
| --- | --- | --- | --- | --- | --- | --- | --- | --- | --- | --- |
| COC(=O)Cn1cnc2c(nnn2-c2ccc(C)cc2)c1=O | 86 | 108% (inactive) | 86% (inactive) | 112% (inactive) | 94.7% (inactive) | 7% (inactive) | 87.7 | 94.7 | -6.62% (inactive) | -2.17% (inactive) |
| O=C(CN1CCOCC1)N1CCCc2c1c(=O)oc1ccc(OCc3ccccc3)cc21 | 82 | 99.5% (inactive) | 82% (inactive) | 94.8% (inactive) | 77.2% (inactive) | 4.61% (inactive) | 72.6 | 77.2 | -5.07% (inactive) | -4.1% (inactive) |
| ON1C2CCCCC2N(O)C1c1c(F)c(F)c(F)c(F)c1F (stereo not given) | 89.5 | 79% (inactive) | 89.5% (inactive) | 85.9% (inactive) | 92.8% (inactive) | 10.3% (inactive) | 82.5 | 92.8 | -5.2% (inactive) | -0.97% (inactive) |
| COc1ccc(Cl)c(NCCC(=O)O)c1 | 88 | 107% (inactive) | 88% (inactive) | 98.6% (inactive) | 95.6% (inactive) | 7.1% (inactive) | 88.5 | 95.6 | -1.37% (inactive) | 9.37% (inactive) |
| O=C(c1cc2ccccc2oc1=O)N1CCSC1c1ccco1 (stereo not given) | 100 | 93.5% (inactive) | 100% (inactive) | 97.5% (inactive) | 91.5% (inactive) | 6.19% (inactive) | 85.3 | 91.5 | -8.4% (inactive) | 5.74% (inactive) |
| Cc1ccc(N2C(=O)c3ccccc3C2Nc2cccnc2)nc1 (stereo not given) | 94 | 99.5% (inactive) | 94% (inactive) | 85.4% (inactive) | 83.3% (inactive) | -10.8% (inactive) | 94.1 | 83.3 | -2.18% (inactive) | -1.33% (inactive) |
| O=C(c1ccc(COc2c(F)c(F)c(F)c(F)c2F)o1)N1CCOCC1 | 111 | 98.5% (inactive) | 111% (inactive) | 100% (inactive) | 88% (inactive) | 7.68% (inactive) | 80.3 | 88 | -5.81% (inactive) | 6.98% (inactive) |
| CCc1nnc(NC(=O)c2cccc(C(=O)Nc3nnc(CC)s3)n2)s1 | 53.5 | 72% (inactive) | 53.5% (inactive) | 3.29% (active) | 8.87% (active) | 1.33% (inactive) | 7.54 | 8.87 | 83.5% (active) | 73% (active) |
| Cn1c(=O)c2c(nc(NCCCO)n2CCc2ccccc2)n(C)c1=O | 94 | 138% (inactive) | 94% (inactive) | 93.7% (inactive) | 87.1% (inactive) | -2.35% (inactive) | 89.4 | 87.1 | 5.45% (inactive) | -2.83% (inactive) |
| Nc1nnn(Cc2ccccc2)n1 | 93.5 | 92% (inactive) | 93.5% (inactive) | 100% (inactive) | 119% (inactive) | 22.1% (inactive) | 97.3 | 119 | -5.21% (inactive) | -6.98% (inactive) |
| C=CCNC(=O)CN(c1cccc(Br)c1)S(C)(=O)=O | 96 | 106% (inactive) | 96% (inactive) | 94.6% (inactive) | 102% (inactive) | 10.9% (inactive) | 91.3 | 102 | -5.6% (inactive) | 0.16% (inactive) |
| CCC(=O)NC1(C(F)(F)F)C(=O)NC(C)=C1C#N (stereo not given) | 102 | 84.5% (inactive) | 102% (inactive) | 101% (inactive) | 97.9% (inactive) | 5.2% (inactive) | 92.7 | 97.9 | -4.74% (inactive) | 1.59% (inactive) |
| CCC(C(=O)O)n1c(C(F)(F)F)nc2ccccc21 (stereo not given) | 105 | 116% (inactive) | 105% (inactive) | 105% (inactive) | 103% (inactive) | 3.27% (inactive) | 99.3 | 103 | -5.62% (inactive) | 0% (inactive) |
| O=P(O)(O)c1ccccc1OCCOCCOc1ccccc1P(=O)(O)O | 101 | 89.5% (inactive) | 101% (inactive) | 111% (inactive) | 92% (inactive) | 5.91% (inactive) | 86.1 | 92 | -6.08% (inactive) | 0.5% (inactive) |
| COc1ccc(C(=O)CSc2nnc(C3CCCCC3)n2N)c(OC)c1 | 91.5 | 105% (inactive) | 91.5% (inactive) | 119% (inactive) | 83.3% (inactive) | 2% (inactive) | 81.3 | 83.3 | -4% (inactive) | -6.23% (inactive) |
| CCOc1ccc(-n2c(C)nc3c(cnn3-c3ccc(Cl)cc3)c2=O)cc1 | 95 | 99.5% (inactive) | 95% (inactive) | 80.3% (inactive) | 80.7% (inactive) | -6.13% (inactive) | 86.8 | 80.7 | -0.39% (inactive) | -3.06% (inactive) |
| CCOC(=O)N1CCN(S(=O)(=O)c2cc(Cl)c(OC)cc2Cl)CC1 | 85 | 102% (inactive) | 85% (inactive) | 108% (inactive) | 91.1% (inactive) | -0.21% (inactive) | 91.3 | 91.1 | -2.24% (inactive) | -4.92% (inactive) |
| Cc1cc2ncc(C(=O)Nc3ccccc3)c(C)n2n1 | 94 | 94% (inactive) | 94% (inactive) | 124% (inactive) | 99.5% (inactive) | 12.7% (inactive) | 86.8 | 99.5 | -4.34% (inactive) | -0.48% (inactive) |
| CCc1nc(C)c(-c2ccccc2)c(=O)[nH]1 | 102 | 120% (inactive) | 102% (inactive) | 81.8% (inactive) | 113% (inactive) | 25.6% (inactive) | 87.2 | 113 | -3.2% (inactive) | -8.39% (inactive) |
| COc1ccc(-c2nnc(SCC#N)o2)cc1 | 104 | 91.5% (inactive) | 104% (inactive) | 107% (inactive) | 103% (inactive) | 13.6% (inactive) | 89.1 | 103 | -5.47% (inactive) | 0.65% (inactive) |
| CC1(C)Cc2c(sc3ncnc(N)c23)CO1 | 116 | 92.5% (inactive) | 116% (inactive) | 96.6% (inactive) | 95.6% (inactive) | 8.37% (inactive) | 87.3 | 95.6 | -7.47% (inactive) | 1.48% (inactive) |
| COc1ccc(Cc2nc(-c3ccc(NC(=O)c4cccnc4)cc3)no2)cc1 | 109 | 84.5% (inactive) | 109% (inactive) | 123% (inactive) | 17.7% (active) | -0.01% (inactive) | 17.7 | 17.7 | -7.7% (inactive) | 7.94% (inactive) |
| O=C(NCC1CCCO1)C1CCCN(S(=O)(=O)c2cccc3nsnc23)C1 (stereo not given) | 95.5 | 118% (inactive) | 95.5% (inactive) | 93.2% (inactive) | 98.5% (inactive) | 14.3% (inactive) | 84.2 | 98.5 | -2.27% (inactive) | -7.62% (inactive) |
| CCCn1nc(NS(=O)(=O)c2ccccc2)c2cc3ccccc3nc21 | 91.5 | 94.5% (inactive) | 91.5% (inactive) | 76.5% (inactive) | 120% (inactive) | 25% (inactive) | 94.9 | 120 | -1.84% (inactive) | 5.45% (inactive) |
| COc1ccc(N2CCN(c3ccc(N)cc3C#N)CC2)cc1 | 103 | 88.5% (inactive) | 103% (inactive) | 78.2% (inactive) | 95% (inactive) | 2.29% (inactive) | 92.7 | 95 | -3.38% (inactive) | 0.32% (inactive) |
| O=C(O)C1CC=CCC1C(=O)NCc1ccccc1 (stereo not given) | 106 | 87% (inactive) | 106% (inactive) | 91.1% (inactive) | 92.2% (inactive) | -3.77% (inactive) | 96 | 92.2 | -4.4% (inactive) | -2.38% (inactive) |
| CCN(CC)Cc1nc2c(c(=O)[nH]1)C1(CCCCC1)Cc1ccccc1-2 | 87 | 82.5% (inactive) | 87% (inactive) | 93.6% (inactive) | 72.8% (inactive) | -18.9% (inactive) | 91.7 | 72.8 | -5.07% (inactive) | 0.16% (inactive) |
| COC(=O)c1ccccc1NC(=O)CSc1nnc(-c2ccncc2)o1 | 98 | 81.5% (inactive) | 98% (inactive) | 103% (inactive) | 101% (inactive) | 8.3% (inactive) | 92.4 | 101 | -4.67% (inactive) | 0.95% (inactive) |
| CCOc1ccc(OCc2ccc(C(=O)Nc3cccc(C)n3)o2)cc1 | 101 | 85% (inactive) | 101% (inactive) | 84.1% (inactive) | 93.4% (inactive) | 6.08% (inactive) | 87.3 | 93.4 | -1.58% (inactive) | -1.61% (inactive) |
